# Measurements of several laboratories.
# Lines come from different studies, so protocols differ.
# MET Y1235D: Hepatocyte growth factor receptor (MET, Homo sapiens, UniProt P08581, Y1235D)
# MET M1250T: Hepatocyte growth factor receptor (MET, Homo sapiens, UniProt P08581, M1250T)
# MET: Hepatocyte growth factor receptor (MET, Homo sapiens, UniProt P08581)
# MET D1228H: Hepatocyte growth factor receptor (MET, Homo sapiens, UniProt P08581, D1228H)
Structure (SMILES),target,observed,mode,technique,concentration,endpoint,value
CC/C(=N\NC(=O)NCc1cccc(O)c1)c1ccc(O)c(C)c1O,MET Y1235D,enzyme activity,inhibitor,,0.1 µM,inhibition,0.7%
O=C(NC[C@@H]1[C@H]2CN(C(=O)OCc3cc(C(F)(F)F)cc(C(F)(F)F)c3)C[C@@H]12)c1ccc2[nH]nnc2c1,MET M1250T,cell-free assay,,competition with immobilised ligand,1 µM,remaining binding,100%
N[C@@H]1CCN(c2nccc(-c3cnn4ncccc34)n2)C1,MET Y1235D,binding,,,1 µM,remaining binding,100%
Cc1ccc(C(=O)Nc2ccc(CN3CCN(C)CC3)c(C(F)(F)F)c2)cc1C#Cc1cnc2cccnn12,MET M1250T,cell-free assay,,,23.5 nM,remaining signal,86%
O=C(Nc1ccc(Cl)cc1)c1ccccc1NCc1ccncc1,MET,cell-free assay,,,0.5 µM,remaining signal,92.2%
CN(CCCC(F)(F)F)c1nccc(-c2cnn3ncccc23)n1,MET,binding,,,1 µM,remaining binding,100%
Nc1ncnc2occ(-c3ccc(NC(=O)Nc4cc(C(F)(F)F)ccc4F)cc3)c12,MET M1250T,cell-free assay,,,20 µM,remaining signal,4.1%
Cc1ccc(C(=O)NCc2ccsc2)cc1C#Cc1cn(C(C)C)c2ncnc(N)c12,MET,enzyme activity,inhibitor,,1 µM,activity vs control,86%
O=C(Nc1cnn(-c2csc(C(=O)NC3COC3)c2)c1)Nc1ccccc1Cl,MET,enzyme activity,inhibitor,,5 µM,remaining activity,102%
CN1CCN(c2cnc3c(C4CCN(C(=O)c5ccc(OC(F)(F)F)cc5N)CC4)ncnc3c2)CC1,MET M1250T,cell-free assay,,competition with immobilised ligand,1 µM,remaining binding,100%
C[C@H]1CCN(c2nccc(-c3cnn4ncccc34)n2)C1,MET M1250T,binding,,,1 µM,remaining binding,50%
CC(C)CC(=O)N1CCc2nc(-c3ccc(Br)cc3)nc(N(C)Cc3ccccc3)c2C1,MET Y1235D,cell-free assay,,competition with immobilised ligand,0.1 µM,remaining binding,100%
COc1ccnn2ncc(-c3ccnc(N(C)C)n3)c12,MET M1250T,binding,,,1 µM,remaining binding,100%
CC(C)(O)[C@H]1CC[C@H](Nc2ccc3ncc(-c4cccc(C(F)(F)F)c4)n3n2)CC1,MET,enzyme activity,inhibitor,,1 µM,remaining activity,99.8%
Cc1ccc(NC(=O)c2ccc(C)c(C(F)(F)F)c2)cc1C#Cc1nn(C2CCC(O)CC2)c2ncnc(N)c12 (stereo not shown),MET D1228H,cell-free assay,,,10 µM,remaining signal,124%
CC(=O)Nc1c(C(C)=O)c(=O)n(C)c2nc(-c3ccc(Cl)cc3Cl)c(-c3ccc(Cl)cc3)cc12,MET,cell-free assay,,competition with immobilised ligand,1 µM,remaining binding,100%
Cc1cnc(NC2CCOCC2)nc1-n1cnc(C(=O)NC(CN)c2cc(F)cc(Cl)c2)c1 (stereo not shown),MET D1228H,enzyme activity,inhibitor,radiometric,1 µM,remaining activity,98%
O=C(N[C@H]1CCCCC/C=C\C2C[C@@]2(C(=O)O)NC(=O)[C@@H]2C[C@@H](Oc3ccncc3)CN2C1=O)OC1CCCC1 (stereo partly shown),MET M1250T,cell-free assay,,competition with immobilised ligand,1 µM,remaining binding,92%
F[C@@H]1CCN(c2nccc(-c3cnn4ncccc34)n2)C1,MET,binding,,,1 µM,remaining binding,90%
CN(C)C(=O)Cn1cc(-c2nc(C3(c4ccc(-c5cnc(N)nc5)cc4)CC3)no2)cn1,MET,cell-free assay,,competition with immobilised ligand,1 µM,remaining binding,73%
CN(C)c1ncc(F)c(-c2cnn3ncccc23)n1,MET M1250T,binding,,,1 µM,remaining binding,100%
NS(=O)(=O)c1cc(NC(=O)Cc2ccccc2)ccc1Oc1cccc(Cl)c1,MET,cell-free assay,,competition with immobilised ligand,1 µM,remaining binding,91%
Cc1cc(NC(=O)c2cccc3cc(-c4cccc5[nH]nc(N)c45)ccc23)ccc1F,MET,enzyme activity,inhibitor,,0.1 µM,activity vs control,104%
CNC(=O)c1cc2c(Oc3ccc(NC(=O)C4(C(=O)Nc5ccc(F)cc5)CC4)cc3)ccnc2cc1OC,"Hepatocyte growth factor receptor (MET, Homo sapiens, UniProt P08581, Y1230D)",enzyme activity,inhibitor,radiometric,1 µM,inhibition,100%
O=C(O)[C@H]1[C@H](Cn2nnc3ccccc3c2=O)CC[C@@H]1C(=O)c1ccc(OCCC2CCOCC2)cc1,MET Y1235D,cell-free assay,,competition with immobilised ligand,1 µM,remaining binding,100%
O=C1Nc2ccc(Cl)cc2C1=Cc1cc(Cl)c(O)c(Cl)c1,MET,cell-free assay,,,0.5 µM,remaining signal,96.4%
CC(C)(C)c1nc(-c2cccc(NS(=O)(=O)c3c(F)cccc3F)c2F)c(-c2ccnc(N)n2)s1,MET,enzyme activity,inhibitor,radiometric,1 µM,remaining activity,89%
COc1cc(Nc2c(C#N)cnc3cc(OCCCN4CCN(C)CC4)c(OC)cc23)c(Cl)cc1Cl,MET,cell-free assay,,,0.5 µM,remaining signal,84.5%
c1cnn2ncc(-c3ccnc(N4CCC45COC5)n3)c2c1,MET Y1235D,binding,,,1 µM,remaining binding,80%
COc1cc(Cl)c(C(=O)N[C@@H](CN[C@H]2CC[C@@H](N)CC2)Cc2ccc(C#N)cc2)cc1-c1ccc(CN[C@H](C)c2ccc(C)cc2)o1,MET,enzyme activity,inhibitor,,1 µM,remaining activity,63%
CCN(CC)CCNC(=O)c1c(C)[nH]c(/C=C2\C(=O)Nc3ccc(F)cc32)c1C,MET,cell-free assay,,,0.5 µM,remaining signal,91%
